Measured values pooled from the literature.
Compare with care: the assays were run in different laboratories.
TPR: Trypanothione reductase (TPR, Trypanosoma cruzi, UniProt P28593)

OC[C@H]1O[C@H]([S-])[C@H](O)[C@@H](O)[C@@H]1O.[Au+] — IC50 (Tyrosine-protein phosphatase non-receptor type 12 (PTPN12, Homo sapiens, UniProt Q05209); enzyme activity; inhibitor; fluorescence): 8 µM
Cc1cc(C)c2[nH]c(=O)c(CN(CCO)C(=S)Nc3ccc(N4CCOCC4)cc3)cc2c1 — EC50 (Beta-glucuronidase (uidA, Escherichia coli, UniProt P05804); enzyme activity; inhibitor): 3.1 µM
CNC(=O)[C@@]12C[C@@H]1[C@@H](n1cnc3c(NC)nc(C#Cc4ccc(Cl)s4)cc31)[C@H](O)[C@@H]2O — Ki (Sodium-dependent noradrenaline transporter (SLC6A2, Homo sapiens, UniProt P23975); ligand displacement; radioligand; cell membranes): > 10 µM
Cc1cc(O)cc(C)c1C[C@H](N)C(=O)N[C@H](C)C(=O)N[C@@H](Cc1ccccc1)C(=O)N[C@@H](CCCN)C(N)=O — Ki (Mu-type opioid receptor (OPRM1, Cavia porcellus, UniProt P97266); ligand displacement; radioligand; cell membranes): 3.3e-05 µM
CC(=O)Nc1ccc(O)cc1 — Ki (Ribosyldihydronicotinamide dehydrogenase [quinone] (NQO2, Homo sapiens, UniProt P16083); enzyme activity; inhibitor): > 1000 µM
CC(C)(C)[C@H](Nc1nc(Cl)nc2c1ncn2[C@H]1[C@H](O)[C@H](O)[C@]2(CO)C[C@H]12)C1CC1 — Ki (Muscarinic acetylcholine receptor M5 (CHRM5, Homo sapiens, UniProt P08912); ligand displacement; radioligand): > 6.2 µM
CSCC[C@H](NC(=O)[C@H](CCC(N)=O)NC(=O)[C@H](C)NC(=O)[C@H](CO)NC(=O)[C@@H](N)CO)C(=O)N[C@@H](CC(N)=O)C(=O)N[C@@H](CC(C)C)C(=O)N[C@@H](CC(N)=O)C(=O)N[C@H](C(=O)N[C@@H](Cc1ccccc1)C(=O)N[C@@H](CC(C)C)C(=O)N[C@@H](CC(N)=O)C(=O)O)[C@@H](C)O — IC50 (1-deoxy-D-xylulose 5-phosphate reductoisomerase (Escherichia coli K-12, UniProt P45568); enzyme activity; inhibitor; absorbance; with preincubation): 266 µM
C=CCn1c2cc(OC(=O)CCCCN3CCN(Cc4ccccc4C(F)(F)F)CC3)ccc2c2ccnc(C)c21 — IC50 (Cholinesterase (BCHE, Homo sapiens, UniProt P06276); enzyme activity; inhibitor; Ellman): 0.357 µM
O=C(O)c1ccccc1-c1c2cc(Br)c(=O)cc-2oc2[c]([Hg+])c(O)c(Br)cc12 — Kd (Proteinase K (PROK, Engyodontium album, UniProt P06873); binding; ITC): ~3000 µM
CNC1CC(c2ccc(Cl)c(Cl)c2)c2ccccc21 (stereo not drawn) — IC50 (TPR; enzyme activity; inhibitor; absorbance): 7.26 µM
CSCC[C@H](NC(=O)[C@H](CC(C)C)NC(=O)[C@H](Cc1cnc[nH]1)NC(=O)CNC(=O)[C@@H](NC(=O)[C@H](C)NC(=O)[C@H](Cc1c[nH]c2ccccc12)NC(=O)[C@H](CCC(N)=O)NC(=O)[C@H](CC(N)=O)NC(=O)CNC(=O)[C@H](CC(C)C)NC(=O)[C@H](CCCN=C(N)N)NC(=O)[C@H](CCC(N)=O)NC(=O)[C@@H]1CCC(=O)N1)C(C)C)C(N)=O — EC50 (Bombesin receptor subtype-3 (Brs3, Mus musculus, UniProt O54798); calcium signal; agonist; fluorescence): > 10 µM
C[C@H](N)Cn1ncc2ccc3c(c21)CCCO3 — IC50 (Serotonin 4 (5-HT4) receptor (Sus scrofa, UniProt Q6Q253); ligand displacement; radioligand): 30.3 µM
Cn1cc(-c2cccc(N3CCc4c(sc5c4CC(C)(C)C5)C3=O)c2CO)cc(Nc2ccncn2)c1=O — Ki (Tyrosine-protein kinase Fgr (FGR, Homo sapiens, UniProt P09769); enzyme activity; inhibitor; FRET): > 1.11 µM
c1ccc(CCCN2CCN(CCOC(c3ccccc3)c3ccccc3)CC2)cc1 — IC50 (TPR; enzyme activity; inhibitor; absorbance): 10.9 µM
CCCCc1cc2cc(-n3nc(C)c4c3CC(C)(C)CC4=O)cc(N[C@H]3CC[C@H](O)CC3)c2c(=O)[nH]1 — IC50 (Heat shock protein HSP 90-beta (HSP90AB1, Homo sapiens, UniProt P08238); ligand displacement; FP): 0.186 µM
